Only some compounds are listed: those with a hit (about 3.7% of all), similar ones and a draw of the others.
KCNQ1 block – inhibitors of human KCNQ1 channel, primary screen, cell-based, thallium flux, high-throughput | Potassium voltage-gated channel subfamily KQT member 1 (Homo sapiens), P51787 | CHO-K1 KCNQ1, FluxOR thallium flux fluorescence; hits give high values | B-score at 10 µM | hit rate 1.3% among 310,000 | AID 2642, 2010;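 active = compounds whose thallium flux B-score, printed positive for inhibition, exceeds three library SD while starting fluorescence stays within three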;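 note: channel opened by potassium depolarization with thallium stimulus after 20 min compound exposure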
Kir21 inh – inhibitors of mouse Kir2.1 inward-rectifier potassium channel; HEK293-Kir2.1, FluxOR thallium flux fluorescence; hits give low values; B-score at 10 µM; AID 1672, 2009; hit rate 0.85% among 310,000;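 active = fluorescence ratio B-score at or below minus 3 SD of library scores, with starting-brightness B-score within 2 SD, cut at about -4.2 in these data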;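 note: channel flux triggered by added potassium and thallium sulfate stimulus; B-score of peak minus minimum fluorescence over baseline after thallium stimulus; more negative B-score means stronger Kir2.1 block with less thallium influx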
Target sequence (P35561 whole entry, looked up): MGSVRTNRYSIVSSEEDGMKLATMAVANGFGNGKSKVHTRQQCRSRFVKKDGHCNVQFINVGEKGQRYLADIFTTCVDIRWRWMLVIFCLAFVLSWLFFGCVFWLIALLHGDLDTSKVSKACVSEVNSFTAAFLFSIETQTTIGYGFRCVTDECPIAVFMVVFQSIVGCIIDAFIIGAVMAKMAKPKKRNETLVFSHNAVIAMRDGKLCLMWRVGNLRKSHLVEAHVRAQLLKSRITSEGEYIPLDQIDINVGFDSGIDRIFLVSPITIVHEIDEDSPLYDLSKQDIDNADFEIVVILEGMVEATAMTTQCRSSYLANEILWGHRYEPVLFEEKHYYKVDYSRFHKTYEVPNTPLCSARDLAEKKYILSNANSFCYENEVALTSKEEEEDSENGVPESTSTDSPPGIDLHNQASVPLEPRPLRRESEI
hERG rescue – hERG rescue from dofetilide block, primary screen, cell-based, CHO-hERG, FluxOR thallium flux, dofetilide IC70. Voltage-gated inwardly rectifying potassium channel KCNH2 (Homo sapiens), Q12809. dofetilide IC70 present. activation (rescue from dofetilide block), less the hit threshold, % at 10 µM. hit rate 0.51% among 310,000;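 active = activation above the mean of controls blocked by dofetilide plus 5 SD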;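 note: thallium influx through hERG after potassium depolarization seen as dye fluorescence rise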
KCNK9 block – KCNK9 potassium channel inhibitors, primary screen, HEK293 cells, thallium flux; Potassium channel subfamily K member 9 (Homo sapiens), Q9NPC2; FluxOR thallium flux fluorescence; hits give low values; B-score at 10 µM; hit rate 1.2% among 310,000;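 active = ratio B-score over 3 SD below the library mean, with starting fluorescence within 5 SD of its mean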;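 note: negative B-score means less thallium flux so channel inhibition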
KCNQ1 act – potentiators or activators of KCNQ1 channel, primary screen, cell-based, thallium flux, high-throughput; hit rate 0.35% among 310,000; B-score at 10 µM; AID 2648, 2010; CHO-K1 KCNQ1, thallium flux FluxOR fluorescence; hits give high values; Potassium voltage-gated channel subfamily KQT member 1 (Homo sapiens), P51787;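 active = fluorescence ratio B-score, a plate-corrected score, at least three library SD, with initial intensity B-score within 5 SD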
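Doses: Single concentration per compound, DMSO matched to controls | Test system: KCNQ1-transfected CHO-K1 cells | Timing: 90 min dye loading and 20 min compound exposure, both at room temperature | Measured by: Kinetic FluxOR thallium fluorescence, 10-s 1-Hz baseline, 110-s post-stimulus read | Medium: Assay buffer with matched DMSO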
KCNK3 block – human KCNK3 channel inhibitors, primary screen, CHO cells, FluxOR thallium flux, B-score. Potassium channel subfamily K member 3 (Homo sapiens), O14649. FluxOR fluorescence; hits give low values. B-score at 10 µM. hit rate 0.84% among 340,000. AID 602410, 2012;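 active = B-score under library mean minus 4 SD, starting fluorescence ratio at most library mean plus 5 SD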;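 note: more negative B-score means stronger inhibition of thallium flux through KCNK3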
KCNQ1 block val – KCNQ1 potassium channel inhibitors, confirmation, cell-based, Tl flux, duplicate; shares compounds with KCNQ1 block; AID 588353, 2011; KCNQ1 cell line, FluxOR thallium flux fluorescence; hit rate 93% among 1,600; inhibition, % at 10 µM;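 active = primary screen active, with duplicate mean exceeding buffer control mean plus 3 SD of buffer wells, cut at about 28% in these data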;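 note: 0% = buffer control ratio and 100% = XE991 inhibitor control ratio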
CHO Tl flux – thallium flux effects in parental CHO cells, counter-screen for KCNQ1 inhibitor project, cell-based, Tl flux | shares compounds with KCNQ1 block | parental CHO-K1, FluxOR thallium flux fluorescence ratio; hits give low values; zero means no signal rise above baseline | fluorescence ratio (Tl flux) at 10 µM | hit rate 21% among 1,600;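 active = mean of duplicate thallium-flux fluorescence ratios in parental host cells more than 5 SD below the buffer control mean, cut at about 0.38 in these data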;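 note: ratio is peak minus minimum fluorescence divided by baseline fluorescence; actives read low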
KCNQ1 ephys val – KCNQ1 channel inhibitors, confirmation, orthogonal assay, cell-based, automated electrophysiology; KCNQ1-CHO cells, automated patch clamp current; AID 624120, 2012; shares compounds with KCNQ1 block; hit rate 20% among 490; calls only at 10 µM;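 active = KCNQ1 current drop exceeding 3 SD of negative control wells, seen in both duplicate runs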;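 note: steady state current during a 2 s step from -80 to +40 mV; negative values mean current inhibition and positive values mean potentiation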
KCNQ2 inh – KCNQ2 channel inhibition, selectivity assay for KCNQ1 inhibitor project, cell-based; AID 651746, 2012; hit rate 71% among 1,600; inhibition, % at 10 µM; shares compounds with KCNQ1 block; KCNQ2 cells, FluxOR thallium flux fluorescence;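 active = mean percent inhibition of the KCNQ2 thallium signal more than 5 SD above the buffer-only control wells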;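 note: KCNQ2 expressed in CHO cells; 0% = buffer control wells and 100% = XE-991 inhibitor control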
KCNQ1-KCNE1 inh – KCNQ1/KCNE1 channel inhibition, selectivity assay for KCNQ1 inhibitor project, CHO-K1 cells, thallium flux, FluxOR | shares compounds with KCNQ1 block | FluxOR thallium flux fluorescence | inhibition, % at 10 µM | hit rate 77% among 1,600 | AID 652147, 2013;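 active = mean percent inhibition of duplicate wells above the buffer-only control mean plus 3 SD of those controls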;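 note: 0% = buffer only wells and 100% = XE-991 inhibitor control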
Active calls of the source: *; i = inactive; · = not tested or not shown.

SMILES	KCNQ1 block	Kir21 inh	hERG rescue	KCNK9 block	KCNQ1 act	KCNK3 block	KCNQ1 block val	CHO Tl flux	KCNQ1 ephys val	KCNQ2 inh	KCNQ1-KCNE1 inh
OCCCc1nc2ccccc2n1CCc1ccccc1	i	-1	-8.8	i	i	i	·	·	·	·	·
COc1ccc(C(=O)Nn2c(C)nc3ccccc3c2=O)cc1	i	1.09	-6.8	i	i	i	·	·	·	·	·
CC(=O)Nc1cccc(C(=O)Nc2ccccc2N2CCOCC2)c1	i	-2.48	-11.9	i	i	i	·	·	·	·	·
Cc1sc2nc(SCC(=O)NCCCO)n(-c3ccccc3)c(=O)c2c1C	i	0.17	-8.0	i	i	i	·	·	·	·	·
C/C(=N\NC(=O)c1c(Br)cnn1C)c1ccc(NC(=O)c2ccc(F)cc2)cc1	i	-0.01	-1.9	i	i	i	·	·	·	·	·
CC(NC(=O)Nc1ccc(Br)cc1)C(C)(C)C (centres undefined)	8*	-0.55	-10.7	i	i	i	60.0*	0.426	·	69.0%*	66.0%*
Oc1ccccc1N=Nc1ccccc1O	13*	-0.03	-11.9	i	i	i	61.5*	0.505	·	i	i
S=C(NCCc1ccc(Cl)cc1)NCc1ccccc1	10*	-7.31*	-13.5	i	i	i	63.0*	0.495	·	74.0%*	72.5%*
c1ccc(CCNc2ncnc3ccccc23)cc1	8*	0.42	-16.9	i	i	i	139.0*	0.484	i	84.3%*	110.0%*
Cn1c(=O)n(CC(=O)NCC2CCCO2)c(=O)c2c3c(sc21)COC(C)(C)C3 (centres undefined)	i	0.91	-2.0	i	i	i	·	·	·	·	·
COc1ccc(Nc2cc(C(=O)N3CCc4ccccc4C3)c3ccccc3n2)c(OC)c1	7*	1.27	-13.6	i	i	i	135.0*	0.419	i	129.7%*	175.5%*
c1ccc(-c2noc(-c3ccccc3-c3ccccc3)n2)cc1	7*	0.41	-8.1	i	i	i	133.0*	0.401	i	115.3%*	193.5%*
O=C(COc1ccccc1)Nc1cccc(-c2nc3ccccc3[nH]2)c1	6*	-1.95	-15.2	i	i	i	51.5*	0.475	·	78.0%*	79.5%*
Cc1cccc(NC(=S)NCCSc2ccc(Cl)cc2)c1	8*	-0.28	-17.2	i	i	i	82.0*	0.426	·	60.3%*	95.5%*
CCC12CSc3nc(Cl)ccc3N1C(=O)C(=O)N2C (centres undefined)	i	0	-4.0	i	i	i	·	·	·	·	·
